Laboratory results from ChEMBL document CHEMBL3822382 (Eur J Med Chem, 2016).
The source made the active and inactive calls. The rule behind the calls is not given here.

What was measured:
[1] = species on record: Sus scrofa; assay: Inhibition of porcine brain alpha/beta tubulin polymerization at 5 uM measured every 20 sec by microplate reader analysis
[2] = Growth inhibition of human MCF7/Topo cells after 24 hrs by MTT assay; format: functional, cell-based
In short: (§1)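 Cells seeded at 5000/well (Ea.hy926 10,000/well) and exposed for 24 h to dilution series of 100 µM–5 pM, with DMSO as solvent control. MTT (0.5 mg/mL final) for 2 h. Formazan dissolved in SDS/acetic acid/DMSO and read at 570 nm against a 630 nm background. Viability taken relative to DMSO controls; IC50 from dose–response curves, mean of four independent experiments.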

[3] = Growth inhibition of human 518A2 cells after 24 hrs by MTT assay; format: functional, cell-based; conditions: 518A2, 24 h; in short: as §1
[4] = test system: HT-29; assay: Growth inhibition of combretastatin A-4 resistant human HT-29 cells after 72 hrs by MTT assay; format: functional, cell-based; conditions: HT-29, 72 h
In short: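 5000 cells/well exposed for 72 h to dilution series of 100 µM–5 pM, with DMSO as solvent control. MTT 0.5 mg/mL final for 2 h, absorbance at 570/630 nm. Percentage viable cells taken versus DMSO controls; IC50 from dose–response curves, mean of four independent experiments.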

[5] = test system: HT-29; assay: Growth inhibition of combretastatin A-4 resistant human HT-29 cells after 24 hrs by MTT assay; format: functional, cell-based; conditions: HT-29, 24 h; in short: as §1
[6] = Growth inhibition of human EAhy926 cells after 24 hrs by MTT assay; format: cell-based; conditions: EA.hy 926, 24 h; in short: as §1
[7] = Growth inhibition of human KB-V1/Vbl cells after 24 hrs by MTT assay; format: functional; in short: as §1
[8] = Growth inhibition of human HCT116 cells expressing wild type p53 after 72 hrs by MTT assay; format: functional, cell-based; conditions: HCT-116, 72 h
In short: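 HCT-116 cells, p53 wild-type or p53-/-, seeded at 5000/well and treated 72 h with dilution series (100 µM–5 pM) or DMSO. MTT 0.5 mg/mL for 2 h, absorbance at 570/630 nm. Viability relative to DMSO controls; IC50 from dose–response curves, mean of three independent experiments ± S.D.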

[9] = Growth inhibition of primary chicken fibroblasts after 48 hrs by MTT assay; format: cell-based; conditions: Gallus gallus, Fibroblast
In short: (§2)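 Chicken heart fibroblasts explanted from 10-day-old embryos, seeded at 10,000/well; cardiomyocytes seeded at 20,000/well. Dilution series given for 48 h, DMSO as control. MTT 0.5 mg/mL for 2 h, absorbance at 570/630 nm. Viability versus DMSO controls; IC50 from dose–response curves, mean of three independent experiments.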

[10] = Growth inhibition of chicken cardiomyocytes after 48 hrs by MTT assay; conditions: Gallus gallus, Cardiomyocyte; in short: as §2
[11] = Cell cycle arrest in human HCT116 cells expressing wild type p53 assessed as accumulation at subG1 phase at 100 nM after 24 hrs by propidium iodide staining-based flow cytometry (reference value: 7.1%); format: functional; conditions: HCT-116
[12] = Cell cycle arrest in human HCT116 cells expressing wild type p53 assessed as accumulation at subG1 phase at 50 nM after 24 hrs by propidium iodide staining-based flow cytometry (reference value: 7.1%); format: functional; conditions: HCT-116
[13] = Cell cycle arrest in human HCT116 cells expressing wild type p53 assessed as accumulation at G1 phase at 100 nM after 24 hrs by propidium iodide staining-based flow cytometry (reference value: 56.7%); format: functional; conditions: HCT-116
[14] = Cell cycle arrest in human HCT116 cells expressing wild type p53 assessed as accumulation at G1 phase at 50 nM after 24 hrs by propidium iodide staining-based flow cytometry (reference value: 56.7%); format: functional; conditions: HCT-116
[15] = Cell cycle arrest in human HCT116 cells expressing wild type p53 assessed as accumulation at S phase at 100 nM after 24 hrs by propidium iodide staining-based flow cytometry (reference value: 15.3%); format: functional; conditions: HCT-116
[16] = Cell cycle arrest in human HCT116 cells expressing wild type p53 assessed as accumulation at S phase at 50 nM after 24 hrs by propidium iodide staining-based flow cytometry (reference value: 15.3%); format: functional; conditions: HCT-116
[17] = Cell cycle arrest in human HCT116 cells expressing wild type p53 assessed as accumulation at G2/M phase at 50 nM after 24 hrs by propidium iodide staining-based flow cytometry (reference value: 21%); format: functional; conditions: HCT-116
[18] = Cell cycle arrest in human MCF7/Topo cells assessed as accumulation at subG1 phase at 100 nM after 24 hrs by propidium iodide staining-based flow cytometry (reference value: 4.6%); format: functional
[19] = Cell cycle arrest in human MCF7/Topo cells assessed as accumulation at G1 phase at 100 nM after 24 hrs by propidium iodide staining-based flow cytometry (reference value: 47.8%); format: functional
[20] = Cell cycle arrest in human MCF7/Topo cells assessed as accumulation at G2/M phase at 100 nM after 24 hrs by propidium iodide staining-based flow cytometry (reference value: 31.6%); format: functional
[21] = Cell cycle arrest in human HCT116 cells expressing wild type p53 assessed as apoptotic index ratio at 100 nM after 24 hrs by propidium iodide staining-based flow cytometry relative to control; format: functional; conditions: HCT-116
[22] = Cell cycle arrest in human HCT116 cells expressing wild type p53 assessed as apoptotic index ratio at 50 nM after 24 hrs by propidium iodide staining-based flow cytometry relative to control; format: functional; conditions: HCT-116
[23] = Cell cycle arrest in human HCT116 cells expressing wild type p53 assessed as G2/M index ratio at 100 nM after 24 hrs by propidium iodide staining-based flow cytometry relative to control; format: functional; conditions: HCT-116
[24] = Cell cycle arrest in human MCF7/Topo cells assessed as apoptotic index ratio at 100 nM after 24 hrs by propidium iodide staining-based flow cytometry relative to control; format: functional
[25] = Cell cycle arrest in human MCF7/Topo cells assessed as G2/M index ratio at 100 nM after 24 hrs by propidium iodide staining-based flow cytometry relative to control; format: functional
[26] = test system: EA.hy 926; assay: Antivascular activity in human EAhy926 cells assessed as induction of retraction of cells to nodes at 250 nM after 16 hrs by light microscopic analysis; format: functional, cell-based
In short: (§3)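 Ea.hy926 cells (100,000/well) were seeded on Matrigel-coated coverslips and allowed 12 h to form vessel-like networks. Test agent (CA-4 100 nM; indoles 250 nM) or DMSO was then added for 16 h, and networks were documented by light microscopy. Viability was checked by 2 h MTT (0.5 mg/mL) relative to DMSO controls.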

[27] = test system: EA.hy 926; assay: Antivascular activity in human EAhy926 cells assessed as disruption of preformed blood vessel lke network at 250 nM after 16 hrs by matrigel based tube formation assay; format: functional, cell-based; in short: as §3
[28] = test system: Chorioallantoic membrane; assay: Antivascular activity in fertilized white leghorn egg chorioallantoic membrane assessed as disruption of preformed blood vessel at 2.5 to 5 nmol after 24 to 48 hrs by stereomicroscopic analysis; format: functional, tissue-based; conditions: Gallus gallus
[29] = Cytotoxicity against fertilized white leghorn chicken embryos in CAM model assessed as lethality at 5 nmol after 24 hrs relative to control; format: organism-based, Gallus gallus; conditions: in vivo
In short: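 Day-5 fertilized eggs (37 °C, 50-60% humidity) windowed, with 6 mm silicon rings placed on CAM vessels and incubated a further 24 h. Compound diluted to 500 µM in PBS and pipetted inside the ring (10 µL = 5 nmol); DMSO control. Vessel changes documented by stereomicroscopy at 0, 12 and 24 h.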

In the case of `COc1cc(-c2ncn(C)c2-c2ccc3c(c2)c(Cl)cn3C)cc(OC)c1OC`, the inhibition [1] is reported as “Active”, the IC50 [2] is reported as 0.0202 µM and the IC50 [3] is reported as 0.0654 µM. The IC50 [4] was 0.0156 µM, the IC50 [5] was 0.0262 µM and the IC50 [6] was 0.0246 µM. The IC50 [7] was 0.026 µM, the IC50 [8] was 0.0095 µM and the IC50 [9] was 11.6 µM. For the same compound, the IC50 [10] was 1.87 µM, the Activity [11] was 32.4% and the Activity [12] was 30.6%. For the same compound, the Activity [13] was 9.3%, the Activity [14] was 43.6% and the Activity [15] was 7.8%. It also gave an Activity [16] of 11.1%, an Activity [17] of 14.6% and an Activity [18] of 30.7%. The Activity [19] was 16.5%, the Activity [20] was 42.9% and the Ratio [21] was 26.1. The Ratio [22] was 24.4, the Ratio [23] was 14.8 and the Ratio [24] was 27.2. The Ratio [25] was 3.9, the Activity [26] was “Active” and the Activity [27] was “Active”. The Activity [28] was “inactive” and the mortality at 24 h [29] was 80%.

In the case of `COc1cc(-c2ncn(C)c2-c2ccc3c(c2)c(Cl)cn3C)cc(Br)c1OC.Cl`, the inhibition [1] is reported as “inactive”, the IC50 [2] is reported as 0.0188 µM and the IC50 [3] is reported as 0.0519 µM. For the same compound, the IC50 [4] was 0.0234 µM, the IC50 [5] was 0.0313 µM and the IC50 [6] was 0.0299 µM. For the same compound, the IC50 [7] was 0.0254 µM, the IC50 [8] was 0.0274 µM and the IC50 [9] was 23 µM. For the same compound, the IC50 [10] was 3.97 µM, the Activity [11] was 25.9% and the Activity [12] was 16.2%. It also gave an Activity [13] of 9%, an Activity [14] of 53.9% and an Activity [15] of 5.4%. The Activity [16] was 12.7%, the Activity [17] was 17.2% and the Activity [18] was 24.6%. The Activity [19] was 14.4%, the Activity [20] was 52.4% and the Ratio [21] was 19.7. For the same compound, the Ratio [22] was 10.2, the Ratio [23] was 17.9 and the Ratio [24] was 21.1. For the same compound, the Ratio [25] was 5.5, the Activity [26] was “Active” and the Activity [27] was “Active”. The Activity [28] was “inactive” and the mortality at 24 h [29] was 33%.
